We go through seven molecules from PubChem BioAssay.

For orientation: inhibition means the drop in the measured response relative to a control, in per cent.

A short description of assay [1]: inhibitors of TNFa-induced NFkB p65 translocation, primary screen, imaging, HUVEC, MLSMR starter and 10KST1 sets (AID 438;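 active = inhibition above 20% together with a positive visual image hit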;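 note: compound added about 3h40 before a 20 min TNFalpha stimulation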;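 for inhibition: signal is the nuclear over cytoplasmic p65 intensity ratio per well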). The note with it: HUVEC TNFa-induced p65 nuclear translocation; cell count: measured here: nuclei count (cytotoxicity indicator), at 2.08 µM; inhibition: at 2 µM, stronger effect = higher value, 0% TNFa-plus-vehicle, 100% no-TNFa wells.
A short description of assay [2]: inhibitors of E-selectin induction by TNFa, primary screen, imaging, HUVEC, immunofluorescence, MLSMR starter and 10KST1 sets (AID 487;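 active = visually confirmed hit in the image check and inhibition above 20%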;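 for inhibition: signal is fraction of cell area covered by stained E-selectin grains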;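 for nuclei count: 100% = median nuclei count of all wells on the same plate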). To be noted: HUVEC TNFalpha-induced E-selectin immunofluorescence imaging, at 2 µM; inhibition: stronger effect = higher value; nuclei count: measured here: cell number, toxicity.
Assay [3] in a line: DUSP6 inhibitors restoring Erk phosphorylation by chemical complementation, primary imaging in DUSP6-transfected HeLa (AID 609;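 active = compounds giving at least 50% inhibition in the cell-based MKP-3 phosphatase rescue imaging test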;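 for inhibition: phospho-Erk level distribution per well compared with pooled transfected vehicle control wells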). To be noted: HeLa MKP-3 transfected, phospho-Erk imaging KS statistic, at 10 µM, cells stimulated with TPA for 15 min.
In assay [4] the target is Dual specificity protein phosphatase 6 (Homo sapiens) (UniProt Q16828). Described as above. The note with it: HeLa MKP-3 transfected, phospho-Erk imaging KS statistic; at 10 µM; stronger effect = higher value; cells stimulated with TPA for 15 min.
Sequence of Dual specificity protein phosphatase 6 (Homo sapiens) (Q16828 whole entry, looked up): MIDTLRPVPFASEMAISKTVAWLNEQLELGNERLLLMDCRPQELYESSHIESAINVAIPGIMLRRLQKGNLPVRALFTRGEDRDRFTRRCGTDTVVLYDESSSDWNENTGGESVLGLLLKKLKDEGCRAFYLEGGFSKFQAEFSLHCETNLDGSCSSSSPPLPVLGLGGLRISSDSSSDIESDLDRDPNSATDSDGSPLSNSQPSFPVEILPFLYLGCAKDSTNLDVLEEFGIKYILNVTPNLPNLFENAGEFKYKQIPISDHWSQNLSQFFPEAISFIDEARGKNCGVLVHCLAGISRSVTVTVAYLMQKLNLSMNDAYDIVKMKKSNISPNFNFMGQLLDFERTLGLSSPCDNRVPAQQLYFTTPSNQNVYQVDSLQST
The target in assay [5] is Voltage-gated potassium channel subunit beta-2 (Rattus norvegicus) (UniProt P62483). The assay can be described thus: KvBeta enzyme negative modulators, primary screen, biochemical, NADPH fluorescence (AID 622;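 active = fluorescence slope higher than the sample average by over 3 SD, cut at about -0.22 in these data, passing the limit was not always enough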;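 note: slope of raw intensity against log time taken from 70 to 1610 s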). The note with it: recombinant KvBeta, 4-cyanobenzaldehyde reduction, at 10 µM, stronger effect = higher value.
Sequence of Voltage-gated potassium channel subunit beta-2 (Rattus norvegicus) (P62483 whole entry, looked up): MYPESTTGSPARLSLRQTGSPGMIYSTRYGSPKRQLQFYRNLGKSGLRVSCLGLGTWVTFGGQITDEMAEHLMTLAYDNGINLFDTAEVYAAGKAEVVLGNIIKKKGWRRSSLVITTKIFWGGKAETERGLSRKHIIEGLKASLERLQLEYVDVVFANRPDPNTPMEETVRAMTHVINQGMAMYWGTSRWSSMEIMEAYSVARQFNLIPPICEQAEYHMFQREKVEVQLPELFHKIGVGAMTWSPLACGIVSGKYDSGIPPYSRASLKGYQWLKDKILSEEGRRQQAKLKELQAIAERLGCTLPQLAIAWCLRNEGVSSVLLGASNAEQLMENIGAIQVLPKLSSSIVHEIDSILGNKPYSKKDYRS
For assay [6] the target is unchanged. The assay can be described thus: KvBeta positive modulators, primary screen, biochemical, NADPH fluorescence (AID 623;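 active = NADPH fluorescence slope more negative than the mean of all samples by about 3 SD, 99.7% confidence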;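 note: fluorescence intensity change per second fitted from 20 to 320 s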). To be noted: Recombinant KvBeta, NADPH fluorescence decrease slope, 10 min; at 10 µM; stronger effect = lower value.
Assay [7] deals with Alpha-2C adrenergic receptor (Homo sapiens) (UniProt P18825). Kind of assay: modulators of alpha2C/GIRK thallium flux, primary screen, cell-based, HEK293 alpha2C/GIRK1/2 (AID 624).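 Note: slope of fluorescence ratio to pre-addition baseline per second over 15 to 24 s.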 To be noted: thallium flux BTC fluorescence, at 10 µM, actives lie on both sides.
Sequence of Alpha-2C adrenergic receptor (Homo sapiens) (P18825 whole entry, looked up): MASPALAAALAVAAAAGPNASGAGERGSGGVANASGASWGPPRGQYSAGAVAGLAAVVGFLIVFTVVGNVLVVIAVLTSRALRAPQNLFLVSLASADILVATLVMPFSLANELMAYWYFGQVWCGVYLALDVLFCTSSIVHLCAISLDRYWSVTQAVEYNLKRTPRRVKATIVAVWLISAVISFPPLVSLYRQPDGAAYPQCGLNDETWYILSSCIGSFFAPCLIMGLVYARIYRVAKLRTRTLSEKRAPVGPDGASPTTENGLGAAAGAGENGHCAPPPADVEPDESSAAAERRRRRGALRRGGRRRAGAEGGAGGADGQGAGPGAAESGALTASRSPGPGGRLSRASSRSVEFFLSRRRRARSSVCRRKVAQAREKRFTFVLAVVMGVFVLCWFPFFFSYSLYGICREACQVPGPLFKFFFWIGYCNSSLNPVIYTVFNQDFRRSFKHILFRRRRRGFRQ
A short description of assay [8]: inhibitors of larval lipid processing in zebrafish, primary screen, whole organism, PED6 fluorescence, gall bladder and intestine (AID 686;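 active = a full or partial loss of lipid-probe fluorescence in the fish gall bladder, intestine or both, judged by eye; inactive = no fluorescence loss, or compound toxic to the fish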;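 note: signal comes from phospholipase A2 cleavage of quenched PED6 carried via bile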). The note with it: Zebrafish larvae PED6 lipid processing, fluorescence scoring; screened at 20 µM (by protocol). The method in brief: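 Doses: 20 µM single dose. Test system: live zebrafish larvae aged 5-7 days, whole organism. Quantity: five larvae per well. Measured by: By-eye fluorescence microscopy. Reagent: ingested quenched lipid PED6 at 100 nM. Read-out: visual per-well fluorescence inhibition score. Times: overnight exposure of larvae to compound plus PED6.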

The nature of assay [9]: inhibitors of Chlamydomonas gravitaxis, primary screen, whole organism, Chlamydomonas reinhardtii, WT vs cilia-less mutant, absorbance, 96-well (AID 463189;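 active = inhibition at or above 50% relative to wild type and mutant plate controls; inactive = inhibition below 50%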;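 note: 0% = wild type cc124 cells in DMSO and 100% = ciliumless bld1 mutant cells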). To be noted: OD600 absorbance, 2 days, at 10 µM, stronger effect = higher value.
Setting [10] is: measured here: cell density z-score.
[11] abbreviates: measured here: nuclear c-Myc green intensity z-score.
Setting [12] is: measured here: nuclear pErk red intensity z-score, stronger effect = higher value.

Calls of active or inactive are those of the source.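 Rule for the calls, unless noted: active = fluorescence slope after compound addition differing from the mean of all screened samples at 99.7% confidence, in either direction; inactive = the rest.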

Consider `CN1C(=O)c2ccc(N(C)C)cc2C1=O`, for which, in assay [1], the cell count amounted to 681. Moreover, the inhibition in assay [1] is -8.8% (inactive); in assay [2], 17.3% (inactive); in [4], 3.66% (inactive); in [9], 21.8% (inactive). Moreover, the nuclei count in assay [2] amounted to 175%. Besides, the z-score in [3] (setting [10]) is 0.273; in assay [3] (setting [11]), -0.466; in assay [3] (setting [12]) it was -0.534. The fluorescence slope in assay [5] was -0.479 (inactive). Besides, in assay [6], the NADPH fluorescence slope is -6.8e-05 (inactive). Moreover, in [7], the slope was 0.00498 (inactive). The molecule was classed as inactive in assay [8].
As to `Cc1nnc2n(-c3ccccc3)c(=O)c3c4c(sc3n12)COC(C(C)C)C4` (stereo unspecified), the cell count in [1] stood at 542. For the same molecule, the inhibition in [1] is -6.5% (inactive); in assay [2] it was -106% (inactive); in assay [4], -0.608% (inactive); in [9] it was -3.02% (inactive). The molecule further returned a nuclei count in assay [2] of 177%. Further, the z-score in assay [3] (setting [10]) is -0.97; in assay [3] (setting [11]) it was 1.36; in [3] (setting [12]) it was -0.55. The fluorescence slope in assay [5] was -0.357 (inactive). The NADPH fluorescence slope in assay [6] is -2.6e-05 (inactive). Further, the slope in assay [7] was 0.00506 (inactive). Besides, in assay [8], the molecule was called inactive.
Take `COc1ccc(-c2nc3n(c2Br)CCC3)cc1`: the cell count in assay [1] was 587. Moreover, the inhibition was -14.6% (inactive) in assay [1], -22.2% (inactive) in assay [2], 39% (inactive) in assay [4] and 49.9% (inactive) in assay [9]. The molecule further registered a nuclei count in assay [2] of 162%. The z-score in assay [3] (setting [10]) was 1.1; in assay [3] (setting [11]) it was 0.741; in [3] (setting [12]), -1.03. In assay [5], the fluorescence slope is -0.503 (inactive). Also, the NADPH fluorescence slope in assay [6] is -2.6e-05 (inactive). The slope in [7] is 0.00527 (inactive). Further, the call in [8] was inactive.
For `Clc1ccc2nc(CSc3nc4ccccc4o3)cn2c1`, in [1], the cell count amounted to 405. For the same molecule, the inhibition in [1] was -12.3% (inactive); in assay [2], -79.3% (inactive); in assay [4] it was 11.9% (inactive); in assay [9], -14.7% (inactive). For the same molecule, the nuclei count in assay [2] worked out at 99.4%. The z-score in [3] (setting [10]) is -0.399; in assay [3] (setting [11]) it was -0.856; in assay [3] (setting [12]), -1.36. Also, the fluorescence slope in assay [5] is -0.49 (inactive). The NADPH fluorescence slope in assay [6] was -0.000153 (inactive). In addition, the slope in [7] is 0.00552 (inactive). Further, the call in assay [8] was inactive.
Take `Cc1onc(-c2ccccc2Cl)c1C(=O)N1CCN(c2nc3ccccc3s2)CC1`: the cell count in [1] came out at 340. For the same molecule, the inhibition was -8.1% (inactive) in [1], -48.8% (inactive) in [2], 25.4% (inactive) in [4] and 13% (inactive) in assay [9]. The molecule further had a nuclei count in [2] of 168%. Moreover, the z-score in [3] (setting [10]) is 1.76; in assay [3] (setting [11]), -0.608; in assay [3] (setting [12]), -1.2. The fluorescence slope in assay [5] was -0.417 (inactive). Moreover, the NADPH fluorescence slope in assay [6] was -0.000136 (inactive). The slope in [7] was 0.00481 (inactive). Also, the outcome in assay [8] was inactive.
For `Oc1c(C=Nc2cccnc2)sc2ccccc12`, in [1], the cell count was found to be 623. The inhibition in [1] is -14.4% (inactive); in [2], -17% (inactive); in assay [4], -20.4% (inactive); in assay [9] it was -14.9% (inactive). The molecule further yielded a nuclei count in assay [2] of 170%. The z-score worked out at 0.476 in assay [3] (setting [10]), 0.705 in assay [3] (setting [11]) and 1.13 in [3] (setting [12]). Besides, in assay [5], the fluorescence slope was -0.405 (inactive). Also, the NADPH fluorescence slope in assay [6] was -6e-05 (inactive). The slope in [7] is 0.0055 (inactive). The molecule was classed as inactive in [8].
With `CCOc1ccc(/C(O)=C2/C(=O)C(=O)N(CCN(CC)CC)C2c2ccco2)cc1` (stereo unspecified), the cell count in [1] came to 494. Moreover, the inhibition in [1] was -10.3% (inactive); in [2] it was -38.9% (inactive); in assay [4] it was -15% (inactive); in assay [9], -2.21% (inactive). Also, the nuclei count in assay [2] was 136%. Moreover, the z-score in assay [3] (setting [10]) is 0.106; in assay [3] (setting [11]), 0.969; in assay [3] (setting [12]), -0.475. Further, the fluorescence slope in assay [5] is -0.521 (inactive). Also, the NADPH fluorescence slope in assay [6] is -4.6e-05 (inactive). Also, the slope in [7] was 0.00598 (inactive). Besides, the molecule was called inactive in assay [8].
